Compound activity deposited in PubChem BioAssay by several laboratories.
In the library only some 5.4% were active in any assay of this set; here they are far more common.
Mdm2 MdmX PPI = human Mdm2/MdmX binding inhibition. SaOS-2 split-luciferase Mdm2/MdmX complementation, luminescence. AID 485346. 330,000 compounds, 3% hits. inhibition, % at 8 µM;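 active = inhibition of at least 50% at 8 µM in the primary screen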
SKKanGAS inh = SKKanGAS growth inhibition; AID 1662; S. pyogenes SKKanGAS, kanamycin growth, BacTiter-Glo, 6 h; 300,000 compounds, 1.3% hits; inhibition, % at 7.5 µM;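 active = mean replicate score, as percent of positive control median, at least 50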;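 also: strain carries kanamycin resistance gene driven by streptokinase promoter and grows in 40 µg/ml kanamycin; loss of luminescence reflects streptokinase promoter inhibition or plain growth inhibition; 0% = median of DMSO wells and 100% = positive control at its reference dose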
T cruzi repl = blocks replication of Trypanosoma cruzi | 300,000 compounds, 1.4% hits | AID 1885 | inhibition, % (no concentration beside the values) | T. cruzi beta-gal in NIH3T3, luminescence, 90 h;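 active = mean inhibition across valid replicates above about 55%, limit read from the data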;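 also: signal also drops with host cell toxicity which is not excluded here; 0% = plate median of DMSO wells and 100% = zero luminescence signal; higher percent means less beta-gal luminescence so fewer parasites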
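Test system: β-gal T. cruzi (Tulahuen C4) inside NIH/3T3 cells / Quantity: 5,000 cells/well / Measured by: luminescence from GalScreen with 0.05% NP40, read after 60 min / Medium: DMEM plus 2% FBS / Measure: parasite load inhibition, % / Reagent: Tulahuen C4 trypomastigotes, 5000/well / Schedule: co-culture of at least 90 h after 3 h attachment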
aSyn 5UTR inh = 5' untranslated region of α-synuclein, MLPCN primary screen. inhibition, % (tested at 7.5 µM). alpha-synuclein 5'UTR reporter, inhibitor activity. 300,000 compounds, 0.82% hits; in the data active = inhibition above about 60%;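 also: H4 neuroglioblastoma cells stably carrying SNCA 5'UTR luciferase fusion; 0% = DMSO wells and 100% = positive control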
CSC inhib = cancer stem cell inhibition. cancer stem cell-like cells viability, luminescence. 300,000 compounds, 1.1% hits. AID 2717. inhibition, % at 7.5 µM; in the data active = inhibition above about 75%; tested in HMLE shEcad cells
The depositor's hits bear a star.

`Nc1nc(CN2CCN(c3cccc(Cl)c3)CC2)nc(N2CCCc3ccccc32)n1` gave Mdm2 MdmX PPI 23.4, SKKanGAS inh 90.9*, T cruzi repl -17.4, aSyn 5UTR inh -19.2 and CSC inhib -15.0.
CCOc1cccc(CN(CC)CC2CCCN(CCc3cccc(OC)c3)C2)c1O (configuration not stated) was read as Mdm2 MdmX PPI -10.4, SKKanGAS inh 6.4, T cruzi repl 47.6, aSyn 5UTR inh 2.1 and CSC inhib 3.8.
`COc1ccc(NC(=O)c2nnn(CC(=O)Nc3ccc4c(c3)OCO4)c2N)cc1OC` gave Mdm2 MdmX PPI 28.0, SKKanGAS inh 2.4, T cruzi repl -4.1, aSyn 5UTR inh 16.2 and CSC inhib -9.7.
Screening CC1(c2cccc(Br)c2)NC(=O)N(CC(=O)N2CCc3ccccc32)C1=O (configuration not stated) returned Mdm2 MdmX PPI -6.9.
`CCC(=O)N1CCN(c2ccc(NC(=O)c3ccc([N+](=O)[O-])o3)cc2)CC1` gave SKKanGAS inh 11.6, T cruzi repl 72.3* and aSyn 5UTR inh inconclusive.
Screening COc1ccccc1NC(=O)NCCCCc1ccccc1 returned Mdm2 MdmX PPI 2.0, SKKanGAS inh 50.2*, T cruzi repl 10.7, aSyn 5UTR inh -3.7 and CSC inhib 0.0.
Screening CCCOC(=O)c1cccc(Nc2nc(-c3cccnc3)nc3ccccc23)c1 returned Mdm2 MdmX PPI 42.7, SKKanGAS inh 21.0, T cruzi repl 64.8*, aSyn 5UTR inh -4.4 and CSC inhib 71.5.
For O=CNc1ccc(OC(=O)c2cncc(Br)c2)cc1 the results were Mdm2 MdmX PPI -3.6, SKKanGAS inh -0.1, T cruzi repl -8.5, aSyn 5UTR inh 18.7 and CSC inhib -4.7.
For COc1ccc(NC(=O)c2ccco2)cc1NC(=O)c1ccco1 the results were Mdm2 MdmX PPI -26.7, SKKanGAS inh -11.4, T cruzi repl -0.8, aSyn 5UTR inh -31.0 and CSC inhib -1.3.
CCOC(=O)c1c(NC(=O)CSc2nc3cc(Cl)ccc3c(=O)n2Cc2ccco2)sc(C(=O)N(C)C)c1C was read as Mdm2 MdmX PPI 18.1, SKKanGAS inh 19.9, T cruzi repl 61.0*, aSyn 5UTR inh 24.3 and CSC inhib 52.3.
Screening CCOC(=O)c1c(NC(=O)CSc2nnc(-c3c[nH]c4ccccc34)n2CCOC)sc2c1CCCC2 returned Mdm2 MdmX PPI 42.5, SKKanGAS inh 30.7, T cruzi repl 32.7, aSyn 5UTR inh 24.3 and CSC inhib -6.1.
For Cc1c(CCC(=O)N2CCC[C@H]2C(=O)O)c(=O)oc2cc3oc4c(c3cc12)CCCC4 the results were Mdm2 MdmX PPI 5.9, SKKanGAS inh 12.8, T cruzi repl 8.8, aSyn 5UTR inh 76.9* and CSC inhib 0.3.
For O=C(Cn1cnc2ccc(Cl)cc2c1=O)c1cccs1 the results were Mdm2 MdmX PPI 4.4, SKKanGAS inh 2.2, T cruzi repl -9.6, aSyn 5UTR inh -136.1 and CSC inhib -2.9.
O=C(NNC1=Nc2ccccc2SC1)c1ccc(F)cc1 was read as Mdm2 MdmX PPI 47.9, SKKanGAS inh 68.6*, T cruzi repl -4.6 and aSyn 5UTR inh 42.6.
CN(CCCNC(=O)CCCOc1cc(=O)n(C)c2ccccc12)Cc1ccccc1 was read as Mdm2 MdmX PPI 49.5, SKKanGAS inh -15.6, T cruzi repl 71.3*, aSyn 5UTR inh 3.5 and CSC inhib -2.1.
Screening CCc1c(C)c(C#N)c2[nH]c3ccccc3n2c1=S returned Mdm2 MdmX PPI 30.9, SKKanGAS inh 59.8*, T cruzi repl 37.4, aSyn 5UTR inh 2.4 and CSC inhib 11.8.
Screening N#Cc1c(-c2ccccc2)nc(SCC(=O)N2c3ccccc3Sc3ccccc32)[nH]c1=O returned Mdm2 MdmX PPI 16.2, SKKanGAS inh 73.4*, T cruzi repl 7.2, aSyn 5UTR inh -12.7 and CSC inhib 54.1.
`CCOc1ccccc1NC(=O)NCCCCc1ccccc1` gave Mdm2 MdmX PPI 24.9, SKKanGAS inh 8.0, T cruzi repl 9.7, aSyn 5UTR inh 18.8 and CSC inhib 4.3.
`O=C1NCCc2c1[nH]c1ccc([N+](=O)[O-])cc21` gave Mdm2 MdmX PPI 47.9, SKKanGAS inh -5.1, T cruzi repl -15.5, aSyn 5UTR inh 70.1* and CSC inhib -2.4.
Screening O=C(/C=C/c1ccco1)Nc1nc(-c2ccccn2)cs1 returned Mdm2 MdmX PPI 25.0, SKKanGAS inh 55.4*, T cruzi repl 59.6*, aSyn 5UTR inh -79.2 and CSC inhib -11.6.
`Oc1ccc(Oc2ccc(Oc3ccc(O)cc3)cc2)cc1` gave Mdm2 MdmX PPI 34.5, SKKanGAS inh 66.6*, T cruzi repl -70.3, aSyn 5UTR inh 16.2 and CSC inhib 56.6.
`Cc1ccc(-c2nc3cccnc3s2)cc1NC(=O)c1ccco1` gave Mdm2 MdmX PPI -20.1, SKKanGAS inh 3.9, T cruzi repl -18.9, aSyn 5UTR inh -198.0 and CSC inhib -3.1.
For O=[N+]([O-])c1ccc(S(=O)(=O)N2CCN(c3ccc(N4CCOCC4)nn3)CC2)cc1 the results were Mdm2 MdmX PPI 29.4, SKKanGAS inh -0.3, T cruzi repl 59.7*, aSyn 5UTR inh 5.4 and CSC inhib 52.5.
For CC(C)Cc1csc(NC(=O)c2ccc(Br)cc2)c1C(=O)O the results were Mdm2 MdmX PPI 6.9, SKKanGAS inh 69.7*, T cruzi repl -7.2, aSyn 5UTR inh -9.4 and CSC inhib 33.4.
For O=C(COc1ccc(Cl)cc1Cl)Nc1ccc(CN2CCOCC2)cc1 the results were Mdm2 MdmX PPI 24.4, SKKanGAS inh 103.4*, T cruzi repl 0.0, aSyn 5UTR inh -8.6 and CSC inhib -27.7.
Screening COc1ccc(C(=O)Cn2c(=N)n(C)c3ccccc32)cc1 returned Mdm2 MdmX PPI -75.8, SKKanGAS inh -6.5, T cruzi repl 16.4, aSyn 5UTR inh -62.4 and CSC inhib -6.4.
For Cc1ccc(OC/C(O)=C(\C#N)c2nc3ccccc3s2)cc1 the results were Mdm2 MdmX PPI 11.2, SKKanGAS inh 56.8*, T cruzi repl -34.7, aSyn 5UTR inh -29.7 and CSC inhib 77.8*.
For CCCOc1ccc(C2NC(=S)NC(C)=C2C(=O)c2ccccc2)cc1OC (configuration not stated) the results were Mdm2 MdmX PPI 6.2, SKKanGAS inh -3.9, T cruzi repl 8.2, aSyn 5UTR inh -19.6 and CSC inhib -12.9.
Screening O=C(Nc1ccc(Cc2ccncc2)cc1)c1ccc(Cl)c([N+](=O)[O-])c1 returned Mdm2 MdmX PPI 20.7, SKKanGAS inh -1.1, T cruzi repl 10.6, aSyn 5UTR inh -12.1 and CSC inhib 33.9.
CC(C)c1ccc(-n2cccc2/C=C2/C(=N)N3C=CSC3=NC2=O)cc1 was read as Mdm2 MdmX PPI 16.0, SKKanGAS inh 94.1*, T cruzi repl -21.1, aSyn 5UTR inh -11.0 and CSC inhib 26.7.
CC(=O)c1cccc(CN2CCCC(CCC(=O)NCc3ccccc3F)C2)c1 (configuration not stated) was read as Mdm2 MdmX PPI -14.6, SKKanGAS inh -8.1, T cruzi repl 61.4*, aSyn 5UTR inh -20.5 and CSC inhib -5.2.
